Reference: ChEMBL document CHEMBL2311299, “New 2-(aryloxy)-3-phenylpropanoic acids as peroxisome proliferator-activated receptor α/γ dual agonists able to upregulate mitochondrial carnitine shuttle system gene expression” (J Med Chem, 2013)
Active and inactive are the calls of the source. The rule behind the calls is not given here.

Legend:
[1] = biological target: T1, Peroxisome proliferator-activated receptor gamma (Homo sapiens) (UniProt P37231); test: Binding affinity to PPARgamma-LBD site A (unknown origin) at 400 uM after 3 hrs by isothermal titration calorimetry assay
T1 sequence (whole entry): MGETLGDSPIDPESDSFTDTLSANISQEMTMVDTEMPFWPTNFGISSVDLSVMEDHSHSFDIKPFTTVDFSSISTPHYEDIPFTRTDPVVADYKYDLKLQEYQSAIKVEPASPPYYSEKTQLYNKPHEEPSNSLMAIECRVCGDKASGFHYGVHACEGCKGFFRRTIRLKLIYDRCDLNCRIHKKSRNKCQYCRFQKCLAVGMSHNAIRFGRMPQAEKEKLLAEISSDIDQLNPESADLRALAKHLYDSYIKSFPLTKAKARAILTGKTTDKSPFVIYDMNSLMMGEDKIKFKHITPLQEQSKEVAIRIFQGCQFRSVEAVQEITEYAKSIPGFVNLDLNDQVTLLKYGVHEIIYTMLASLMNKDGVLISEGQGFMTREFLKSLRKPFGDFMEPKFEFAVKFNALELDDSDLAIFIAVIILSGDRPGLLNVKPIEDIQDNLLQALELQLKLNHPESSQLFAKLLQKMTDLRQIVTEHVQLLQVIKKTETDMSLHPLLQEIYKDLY
Procedure, shortened: (§1)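 ITC at 25 °C on His-tagged PPARγ LBD dialysed into 20 mM Hepes pH 8.0, 1 mM TCEP; DMSO matched (<1%). […] Conditions: ligand 400 μM into 40 μM protein (5); reverse, 400 μM protein into 40 μM ligand (6); 600 μM ligand into 60 μM protein (7); protein 47 μM pre-equilibrated 3 h 1:1 with site-A ligand, titrated with 470 μM ligand (8); reverse titration (9).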

[2] = biological target: T2, Peroxisome proliferator-activated receptor alpha (Homo sapiens) (UniProt Q07869); test: Agonist activity at PPARalpha in human HepG2 cells assessed as upregulation of CPT1 mRNA expression at 1 uM after 24 hrs by RT-PCR analysis relative to control; assay type: cell-based
T2 sequence (whole entry): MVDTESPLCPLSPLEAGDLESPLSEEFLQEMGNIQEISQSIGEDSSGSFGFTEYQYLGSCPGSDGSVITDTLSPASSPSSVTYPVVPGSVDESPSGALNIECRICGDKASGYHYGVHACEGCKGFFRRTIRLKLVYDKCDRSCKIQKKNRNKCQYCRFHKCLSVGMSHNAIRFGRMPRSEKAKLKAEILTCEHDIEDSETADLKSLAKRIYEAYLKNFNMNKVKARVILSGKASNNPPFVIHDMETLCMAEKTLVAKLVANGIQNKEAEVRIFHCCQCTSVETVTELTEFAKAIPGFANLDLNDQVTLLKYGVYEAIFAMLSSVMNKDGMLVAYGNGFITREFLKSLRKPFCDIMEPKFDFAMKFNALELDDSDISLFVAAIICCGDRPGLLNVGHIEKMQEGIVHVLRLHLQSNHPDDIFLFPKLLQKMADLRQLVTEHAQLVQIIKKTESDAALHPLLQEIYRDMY
Procedure, shortened: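 Serum-starved HepG2 cells (24 h depletion) exposed for 24 h to 1 μM ligand; untreated cells as control; Wy 14,643 (50 μM) reference. Total RNA from 1 × 10^6 cells, reverse transcribed, CAC or CPT1 transcript quantified by real-time PCR against human actin. Means ± SD of three duplicate independent experiments; one-way ANOVA, Bonferroni test versus control.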

[3] = biological target: T1, Peroxisome proliferator-activated receptor gamma (Homo sapiens); test: Binding affinity to PPARgamma-LBD site A and site B (unknown origin) at 40 uM after 3 hrs by isothermal titration calorimetry assay; procedure, shortened: as §1
[4] = biological target: T2, Peroxisome proliferator-activated receptor alpha (Homo sapiens); test: Agonist activity at PPARalpha in human HepG2 cells assessed as upregulation of CAC mRNA expression at 1 uM after 24 hrs by RT-PCR analysis relative to control; assay type: cell-based
Procedure, shortened: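 Total RNA from 1 × 10^6 cells, reverse transcribed, CAC or CPT1 transcript quantified by real-time PCR against human actin. Means ± SD of three duplicate independent experiments; one-way ANOVA, Bonferroni test versus control.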

[5] = biological target: T2, Peroxisome proliferator-activated receptor alpha (Homo sapiens); test: Transactivation of GAL4-fused human PPARalpha ligand binding domain expressed in HepG2 cells after 20 hrs by luciferase reporter gene assay relative to WY-14643; assay type: cell-based
Procedure, shortened: (§2)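 HepG2 cells transiently transfected (calcium phosphate) with Gal4–PPARα-LBD or Gal4–PPARγ-LBD (30 ng), five-Gal4-element TK-luciferase reporter (100 ng) and pCMVβgal (250 ng). 4 h post-transfection, triplicate 20 h ligand treatment up to 10 μM; luciferase read, β-galactosidase measured with ONPG. Efficacy as % of maximal fold induction by Wy-14,643 (α) or rosiglitazone (γ); experiments repeated at least twice.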

[6] = biological target: T2, Peroxisome proliferator-activated receptor alpha (Homo sapiens); test: Agonist activity at PPARalpha in human HepG2 cells assessed as upregulation of CPT1 protein expression at 1 uM after 48 hrs by Western blotting analysis relative to control
[7] = biological target: T2, Peroxisome proliferator-activated receptor alpha (Homo sapiens); test: Agonist activity at PPARalpha in human HepG2 cells assessed as upregulation of CAC protein expression at 1 uM after 48 hrs by Western blotting analysis relative to control
[8] = biological target: T1, Peroxisome proliferator-activated receptor gamma (Homo sapiens); test: Binding affinity to PPARgamma-LBD site B (unknown origin) in presence of (S)-2-(biphenyl-4-yloxy)-3-phenylpropanoic acid at 470 uM after 3 hrs by isothermal titration calorimetry assay; procedure, shortened: as §1
[9] = biological target: T3, Peroxisome proliferator-activated receptor gamma (Homo sapiens, UniProt P37231); test: Transactivation of GAL4-fused human PPARgamma ligand binding domain expressed in HepG2 cells after 20 hrs by luciferase reporter gene assay; assay type: cell-based
T3 sequence (P37231 whole entry): T1 sequence (whole entry)

[10] = biological target: T4, Peroxisome proliferator-activated receptor alpha (Homo sapiens, UniProt Q07869); test: Transactivation of GAL4-fused human PPARalpha ligand binding domain expressed in HepG2 cells after 20 hrs by luciferase reporter gene assay; assay type: cell-based
T4 sequence (Q07869 whole entry): T2 sequence (whole entry)
Procedure, shortened: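 HepG2 cells transiently transfected (calcium phosphate) with Gal4–PPARα-LBD or Gal4–PPARγ-LBD (30 ng), five-Gal4-element TK-luciferase reporter (100 ng) and pCMVβgal (250 ng). 4 h post-transfection, triplicate 20 h ligand treatment up to 10 μM; luciferase read, β-galactosidase measured with ONPG.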

[11] = biological target: T1, Peroxisome proliferator-activated receptor gamma (Homo sapiens); test: Transactivation of GAL4-fused human PPARgamma ligand binding domain expressed in HepG2 cells up to 10 uM after 20 hrs by luciferase reporter gene assay; assay type: cell-based; procedure, shortened: as §2
[12] = biological target: T1, Peroxisome proliferator-activated receptor gamma (Homo sapiens); test: Binding affinity to PPARgamma-LBD site B and site C (unknown origin) at 60 uM after 3 hrs by isothermal titration calorimetry assay; procedure, shortened: as §1
[13] = biological target: T1, Peroxisome proliferator-activated receptor gamma (Homo sapiens); test: Binding affinity to PPARgamma-LBD site B (unknown origin) at 600 uM after 3 hrs by isothermal titration calorimetry assay; procedure, shortened: as §1

Emax [5] [%] | EC50 [9] [nM] | EC50 [10] [nM] | Compound | further results
147 |  |  | CC(C)c1ccccc1-c1ccc(OC(Cc2ccccc2)C(=O)O)cc1 (single isomer, unassigned; form 1) [listing 1 of 2 here] | Ka [1]: 3.6 ×10⁵ /M; fold change (FC) [2]: 2.3; Ka [3]: 3.1 ×10⁵ /M; fold change (FC) [4]: 1.5; Activity [6]: Active; Activity [7]: Active; Ka [8]: 1.87 ×10⁵ /M
124 | 2300 | 130 | COc1ccccc1-c1ccc(O[C@@H](Cc2ccccc2)C(=O)O)cc1 | 
116 |  |  | O=C(O)[C@H](Cc1ccccc1)Oc1ccc(-c2ccccc2)cc1 | 
132 | 1400 | 44 | O=C(O)[C@H](Cc1ccccc1)Oc1ccc(-c2ccccc2-c2ccccc2)cc1 | 
155 | 1360 | 67 | Cc1ccccc1-c1ccc(O[C@@H](Cc2ccccc2)C(=O)O)cc1 | 
 | 1000 | 12 | CC(C)c1ccccc1-c1ccc(OC(Cc2ccccc2)C(=O)O)cc1 (single isomer, unassigned; form 1) [listing 2 of 2 here] | 
68 | 700 | 990 | Cc1cc(-c2ccccc2)ccc1O[C@@H](Cc1ccccc1)C(=O)O | 
 |  |  | CC(C)(Sc1ccc(CCN(CCCCC2CCCCC2)C(=O)NC2CCCCC2)cc1)C(=O)O | Activity [2]: Active
74 | 590 | 210 | Cc1ccc(-c2ccc(O[C@@H](Cc3ccccc3)C(=O)O)cc2)cc1 | 
131 |  | 240 | CCCc1ccccc1-c1ccc(OC(Cc2ccccc2)C(=O)O)cc1 (racemic) | Activity [11]: Active
107 |  | 500 | CCCCCc1ccccc1-c1ccc(OC(Cc2ccccc2)C(=O)O)cc1 (racemic) | Activity [11]: Active
120 | 700 | 80 | Cc1cc(O[C@@H](Cc2ccccc2)C(=O)O)ccc1-c1ccccc1 | 
126 | 1000 | 22 | O=C(O)[C@H](Cc1ccccc1)Oc1ccc(-c2ccccc2C(F)(F)F)cc1 | 
50 | 2040 | 2100 | Cc1cc(OC(Cc2ccccc2)C(=O)O)cc(C)c1-c1ccccc1 (racemic) | 
68 | 690 | 120 | O=C(O)[C@H](Cc1ccccc1)Oc1ccc(-c2ccccc2F)cc1 | 
73 |  | 280 | O=C(O)C(Cc1ccccc1)Oc1ccc(-c2ccccc2CCc2ccccc2)cc1 (racemic) | Activity [11]: Active
123 | 2540 | 230 | Cc1cccc(C)c1-c1ccc(O[C@@H](Cc2ccccc2)C(=O)O)cc1 | 
145 |  |  | CC(C)c1ccccc1-c1ccc(OC(Cc2ccccc2)C(=O)O)cc1 (single isomer, unassigned; form 2) [listing 1 of 2 here] | Ka [12]: 1.3 ×10⁵ /M; Ka [13]: 1.34 ×10⁵ /M; Activity [11]: Active
69 | 460 | 220 | Cc1cccc(-c2ccc(OC(Cc3ccccc3)C(=O)O)cc2)c1 (racemic) | 
143 | 1200 | 12 | CCc1ccccc1-c1ccc(O[C@@H](Cc2ccccc2)C(=O)O)cc1 | 
61 | 3100 | 1130 | Cc1cc(-c2ccccc2)cc(C)c1O[C@@H](Cc1ccccc1)C(=O)O | 
 |  |  | Cc1cccc(Nc2cc(Cl)nc(SCC(=O)O)n2)c1C | Activity [11]: inactive
 |  | 100 | CC(C)c1ccccc1-c1ccc(OC(Cc2ccccc2)C(=O)O)cc1 (single isomer, unassigned; form 2) [listing 2 of 2 here] | 
133 | 640 | 31 | Cc1ccccc1-c1ccc(O[C@@H](Cc2ccccc2)C(=O)O)cc1C | 
